Only some compounds are listed: those with a hit (about 3.3% of all), similar ones and a draw of the others.
UHRF1 binding – blocks human UHRF1 binding to methylated DNA. inhibition, % at 4.4 µM. UHRF1 binding to methylated oligo, TR-FRET. hit rate 0.75% among 370,000. AID 687016. Q96T88; in the data active = inhibition above about 21%;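 also: UHRF1 SRA domain binding a hemimethylated CpG hairpin DNA probe; 0% = median of test compound wells and 100% = reference inhibitor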
MBD2 inh – MBD2-methylated oligo binding inhibition. hit rate 0.31% among 370,000. inhibition, % at 4.4 µM. TR-FRET, MBD2 binding to methylated oligonucleotide. Q9UBB5; in the data active = inhibition above about 13%
LEDGF integ inh – blocks HIV-1 LEDGF/p75-dependent DNA integration; TR-FRET IN-LEDGF/p75 DNA integration, Eu/Cy5; inhibition, % at 3.7 µM; hit rate 0.64% among 370,000;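 active = inhibition above the screen-wide mean plus 3 SD, cut at about 13% in these data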;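 also: signal is the Cy5 over europium emission ratio at 671 and 618 nm; 0% = plate median of compound wells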
SIAE inh – inhibitors of human sialic acid acetylesterase SIAE. SIAE FP-Rh probe binding, fluorescence polarization. inhibition, % at 9.66 µM. hit rate 0.69% among 370,000. AID 1053197;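 active = inhibition above a cutoff: mean of compounds within the control limits plus 3 SD of those, cut at about 17% in these data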;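 also: 0% = plate median of compound wells and 100% = probe without SIAE protein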
PRMT1 inh – blocks human protein arginine methyltransferase 1 | inhibition, % at 2.79 µM | Q99873 | recombinant PRMT1, activity-based probe fluorescence polarization | AID 652257 | hit rate 1.3% among 370,000;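 active = inhibition above about 21% made by adding two undisclosed values, limit read from the data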
Target sequence (Q99873 whole entry, looked up): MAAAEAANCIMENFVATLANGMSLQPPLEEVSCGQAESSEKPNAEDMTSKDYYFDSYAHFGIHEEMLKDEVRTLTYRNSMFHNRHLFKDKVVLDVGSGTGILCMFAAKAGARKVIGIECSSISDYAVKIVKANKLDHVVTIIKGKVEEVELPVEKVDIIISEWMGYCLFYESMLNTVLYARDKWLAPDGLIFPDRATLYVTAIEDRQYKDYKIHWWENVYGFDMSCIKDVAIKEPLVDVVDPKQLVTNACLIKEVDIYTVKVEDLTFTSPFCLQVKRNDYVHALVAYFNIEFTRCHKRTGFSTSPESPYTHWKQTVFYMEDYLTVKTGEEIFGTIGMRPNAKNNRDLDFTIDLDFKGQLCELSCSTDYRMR
TDP2 absorb – TDP2 (human) inhibition, absorbance primary screen; AID 720702; inhibition, % at 12.8 µM; recombinant TDP2, T5PNP hydrolysis, p-nitrophenol absorbance 415 nm; hit rate 0.34% among 370,000; O95551;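 active = inhibition above the mean of all tested compounds plus 3 SD, set per campaign, cut at about 25% in these data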;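 also: 0% = DMSO with enzyme and 100% = buffer with substrate but no TDP2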
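Evaluation: % inhibition relative to enzyme-containing and enzyme-free wells. Material: recombinant human TDP2. Benchmarks: enzyme-free and DMSO wells. Timing: enzyme reaction with compound for 2 h at 37 °C. Compound dosing: 12.8 µM only. Measured by: p-Nitrophenol epi absorbance. Reagent: T5PNP substrate at 5 mM, a TopII-DNA adduct mimic. Replication: single well per compound.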
IN multimer act – counter-screen for LEDGF/p75 integration inhibitors: HIV-1 integrase multimerization activators. shares compounds with LEDGF integ inh. TR-FRET HIV-1 integrase multimerization, biochemical. activation, % at 7.7 µM. hit rate 17% among 2,000; in the data active = activation above about 8.9%
TR-FRET interf – TR-FRET optical interference, LEDGF/p75 integration counter-screen. 2,000 tested, under 10 active. AID 1053135. inhibition, % at 7.7 µM. shares compounds with LEDGF integ inh. TR-FRET optical interference counterscreen, HIV-1 IN multimerization;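 active = inhibition above the mean over all tested compounds plus 3 SD, which no compound reached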;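 also: 0% = integrase with antibodies and DMSO and 100% = antibodies without integrase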
LEDGF integ conf – confirmation of HIV-1 LEDGF/p75-dependent integration inhibitors | hit rate 36% among 2,000 | inhibition, % at 3.7 µM | TR-FRET LEDGF/p75-dependent HIV-1 integration, biochemical | shares compounds with LEDGF integ inh; in the data active = inhibition above about 14%
Starred values were filed as active, the others as inactive; x = no result shown.

SMILES	UHRF1 binding	MBD2 inh	LEDGF integ inh	SIAE inh	PRMT1 inh	TDP2 absorb	IN multimer act	TR-FRET interf	LEDGF integ conf
O=C(CN1CCN(c2ccc(Cl)cc2)CC1)Nc1cccc(F)c1	-0.8	-2.7	32.2*	-3.2	-1.1	-5.9	0.2	-1.0	-4.4
COc1ccc(CNC(=O)CN(CCC(C)C)S(=O)(=O)c2ccc3c(c2)OCCO3)cc1	1.7	-0.4	22.6*	-2.9	-1.1	9.2	5.5	-27.9	-0.1
Cc1cnc(C)c(N(C)NC(=S)Nc2ccccc2)n1	0.6	2.8	16.5*	-1.9	-0.9	7.7	0.5	-1.9	-6.8
O=C(NCc1n[nH]c(=S)n1-c1ccccc1)c1ccco1	1.2	7.6	14.9*	2.8	2.5	7.0	-0.4	2.2	-7.9
CC1Cn2c(CCc3ccccc3)nnc2S1 (stereo not drawn)	0.8	3.1	23.2*	-1.7	2.5	4.4	0.2	-0.7	-5.7
CCc1nc2c(OCC3COc4ccccc4O3)cccn2c1N(C)C(=O)c1cccc(OC)c1 (stereo not drawn)	-0.8	2.8	19.5*	2.6	-0.6	-4.9	1.2	-6.0	0.1
O=C(CSc1nnc(-c2cccs2)n1-c1ccccc1)N1CCCC1	0.0	-1.0	0.4	1.3	2.9	5.7	x	x	x
Cc1ccc(CNc2oc(-c3cccs3)nc2C#N)cc1	-2.3	-1.9	20.9*	-1.9	-1.6	-22.0	1.4	-7.2	1.6
N#Cc1nc(-c2cccs2)oc1NCc1ccccc1	-2.4	4.4	14.4*	4.3	-2.0	-0.1	4.5	-16.8	16.8*
O=CNc1cc(-c2ccoc2)cn2c(-c3ccc(F)cc3)cnc12	-1.6	0.7	14.4*	4.7	18.8	2.6	0.5	-2.5	11.9
COc1ccc(C(c2c(C)[nH][nH]c2=O)c2c(C)[nH][nH]c2=O)cc1Br	-7.7	-4.3	-1.3	-2.3	8.1	14.6	x	x	x
CCCCNC(=O)O[C@H]1CC[C@@]23CCCN2C(=O)CCC[C@H]3[C@H]1CCC	5.9	2.8	5.5	2.3	5.8	-11.0	x	x	x
Cc1cc(=O)oc2cc(NC(=O)CC3(CC(=O)O)CCCC3)ccc12	-2.4	-6.8	21.3*	8.0	-0.3	17.4	-1.5	5.3	2.5
COc1cc(NC(=S)NCc2cccnc2)c(OC)cc1Cl	-1.9	-1.5	79.5*	6.1	-0.1	5.2	1.1	-4.0	1.9
CCOC(=O)N1CCN(C(=O)C[C@H]2C[C@@]3(C(=O)OC)C(=C[C@H](COCc4ccccc4)O[C@@H]3C)N(Cc3cccc4ccccc34)C2=O)CC1	-1.6	-2.9	-2.6	0.8	9.3	-0.3	x	x	x
O=C(CSc1nnc(Cc2cccs2)n1C1CCCCC1)N1CCCc2ccccc21	-2.3	-3.6	13.5*	5.4	1.5	2.4	0.6	-3.0	3.3
Cc1cc(C)nc(N/N=C/c2cccc([N+](=O)[O-])c2)n1	-2.4	0.4	-1.6	-5.8	1.6	-10.9	x	x	x
Cc1cc(=O)n2[nH]c(-c3ccsc3-n3c(C)ccc3C)cc2n1	17.9	10.0	27.8*	-5.2	14.6	-0.1	25.2*	-126.7	50.0*
CCOc1ccc(-n2c(SCC(=O)Nc3cccc4ccccc34)nnc2-c2ccco2)cc1	-1.1	0.9	-1.9	-3.0	7.5	0.4	x	x	x
Cc1cc(C)c(OCCN2CCCC2)c(Cl)c1	-1.5	-4.2	2.0	3.3	2.7	23.9	x	x	x
CCOc1cccc(=O)c2c(C)n(Cc3ccco3)c(C)c12	1.9	0.3	31.0*	-3.1	17.5	-5.1	1.0	-4.8	12.8
O=C1CC(c2ccc3ccccc3c2)N=C2N(Cc3ccc4c(c3)OCO4)C/C(=C/c3ccccc3)N12 (stereo not drawn)	-1.9	-6.4	-1.3	-2.2	-0.3	-4.0	x	x	x
CCOP(=O)(O)c1ccccc1OCCOc1ccccc1P(=O)(O)OCC	4.4	-0.8	-3.4	-0.5	3.8	4.9	x	x	x
COc1ccc2c(COC(=O)CC3Sc4ccccc4NC3=O)cc(=O)oc2c1 (stereo not drawn)	-1.3	-2.9	0.1	-8.1	-2.8	2.2	x	x	x
Cc1ccccc1SC1CCN(C(=O)C2CCC(=O)N(C3CC3)C2)CC1 (stereo not drawn)	-2.8	-7.8	-7.5	-0.4	-1.9	-5.7	x	x	x
SMILES	UHRF1 binding	MBD2 inh	LEDGF integ inh	SIAE inh	PRMT1 inh	TDP2 absorb	IN multimer act	TR-FRET interf	LEDGF integ conf
CCOC(=O)C(=O)Nc1nc(-c2ccccc2)c(-c2ccccc2)o1	1.2	-1.8	0.1	-8.0	-1.3	-13.7	x	x	x
Cc1ccc(O)c(-c2[nH]ncc2C(=O)c2ccc(Br)cc2)c1	2.4	7.6	13.6*	-8.6	8.4	-6.7	-0.7	3.5	-5.3
O=C(c1ccccc1)c1ccc(O)c(O)c1O	17.4	10.7	22.4*	9.8	14.4	-9.1	1.7	-8.3	42.1*
COc1cc(/C=C2/C(=O)CNC2=O)ccc1O	-8.9	-1.6	-5.3	-9.0	5.2	3.2	x	x	x
CSc1ccccc1NC(=O)CN(C)Cc1ccc(Br)cc1	-3.0	0.2	1.0	-1.4	-2.3	-5.0	x	x	x
CN(C)c1cc(N/N=C/c2ccccc2C(F)(F)F)nc(N(C)C)n1	-6.2	1.1	1.9	3.1	-1.8	21.7	x	x	x
COc1ccc(C2CC(=O)C(c3ccccc3)=CN2Cc2ccccc2)cc1 (stereo not drawn)	4.2	-2.3	0.4	1.1	-2.7	1.2	x	x	x
COc1ccc(Sc2ccccc2CN(C)C)cc1OC	2.5	-0.9	3.1	2.6	2.1	-2.9	x	x	x
CSc1nc2c([nH]1)c(=S)n(C)c(=O)n2C	-3.3	-2.6	25.9*	-0.4	-1.6	-3.2	6.8	-24.1	-10.3
C[C@@H]1O[C@@H](Oc2c(-c3cc(O)c(O)c(O)c3)oc3cc(O)cc(O)c3c2=O)[C@H](O)[C@H](O)[C@H]1O	4.6	-4.3	55.1*	-11.8	37.1*	-8.2	53.2*	-188.9	62.9*
Cc1cc(=O)oc2cc3c(cc12)OCCO3	-0.9	1.1	28.6*	12.1	-1.1	2.1	-3.5	12.6	-0.1
